Bioassay records as filed in PubChem BioAssay.
An excerpt weighted towards active compounds, which were near 1.1% of everything screened.
ERAP1 inh: inhibitors of human ERAP1 aminopeptidase; AID 652197; Q9NZ08; recombinant ERAP1, Leu-AMC fluorescence, 60 min; 340,000 compounds, 0.15% hits; inhibition, % at 10.7 µM;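 active = mean replicate inhibition of at least 30%, or all replicates individually reaching that 30% level; inactive = mean below 30% and not every replicate reaching it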;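 also: 0% = neutral control wells and 100% = L-leucinethiol positive control wells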
CAL PDZ FP-1: blocks peptide binding to human CAL PDZ domain. purified CAL PDZ, TMR-peptide fluorescence polarization, 1 h. Q9HD26. AID 504414. 330,000 compounds, 0.02% hits. inhibition, % at 20 µM;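 active = highest replicate inhibition of at least 40%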;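 also: plate controls were DMSO neutral control wells for no effect and unlabeled competitor peptide control wells for full effect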
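Material: tagged CAL PDZ domain; buffer or medium: 25 mM sodium phosphate pH 7.4, 150 mM NaCl, TCEP, IgG, Thesit; compound dosing: single point, 20 µM; schedule: 1 h incubation at room temperature before polarization reading; measured by: FP readout, S and P plane fluorescence; read-out basis: percent inhibition from loss of millipolarization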
PDI turbidity: PDI (human) enzyme inhibition; P07237; 350,000 compounds, 0.052% hits; AID 588391; PDI insulin aggregation turbidity, A650, 90 min; inhibition, % at 10 µM;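 active = mean inhibition across replicates of 30% or more, whatever share of single replicates reach that level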
Rin1-Abl PPI inh: blocks binding of human Rin1 to Abl | P00519+Q13671 | TR-FRET Rin1/Abl binding, biochemical | inhibition, % at 7.35 µM | 360,000 compounds, 0.4% hits; in the data active = inhibition above about 5%, passing the limit was not always enough
CAL PDZ FP-2: CAL PDZ (human) peptide binding inhibition. purified CAL PDZ, TMR-peptide fluorescence polarization, 1 h. inhibition, % at 24.9 µM. 300,000 compounds, 0.92% hits. AID 602252;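 active = mean inhibition of at least 30% with at least half of replicates also reaching 30%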;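 also: 0% = DMSO neutral control and 100% = excess unlabeled competitor peptide PRC23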
ERp5 block: ERp5 (human) disulfide isomerase inhibition. Q15084. ERp5 insulin aggregation, absorbance 650 nm, 90 min. inhibition, % at 9.99 µM. 350,000 compounds, 0.05% hits. AID 651711;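 active = mean replicate inhibition above about 25%, with every replicate also reaching it, limit read from the data, passing the limit was not always enough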
Rin1-Abl confirm: confirmation of inhibitors of human Rin1-Abl interaction; 1,300 compounds, 49% hits; inhibition, % at 7.35 µM; AID 602124; TR-FRET Rin1-Abl binding, purified proteins; shares compounds with Rin1-Abl PPI inh
GFP quencher: GFP fluorescence interference artifact. shares compounds with Rin1-Abl PPI inh. inhibitors/quenchers counterscreen. inhibition, % at 6.75 µM. 1,300 compounds, 8.5% hits. AID 602125;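 also: ABL1-eGFP fusion protein alone without its partner RIN1-SBP; 0% = protein with vehicle and 100% = wells lacking protein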
GFP quench DR: counter-screen for Rin1-Abl inhibitors: GFP quenchers, dose response; 230 tested, under 10 active; GFP fluorescence interference/quenching counterscreen; shares compounds with Rin1-Abl PPI inh; IC50, µM; call rule not given here;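 also: ABL1-eGFP fusion protein alone without its RIN1 binding partner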
Active calls of the source: *; . = not tested or not shown. Rule as the data show it, unless noted: active = inhibition above about 6.5%; inactive = the rest.

SMILES | ERAP1 inh | CAL PDZ FP-1 | PDI turbidity | Rin1-Abl PPI inh | CAL PDZ FP-2 | ERp5 block | Rin1-Abl confirm | GFP quencher | others
Cc1ccc(CCNC(=O)c2ccc(NC3=NC4CS(=O)(=O)CC4S3)cc2)cc1 (centres undefined) | 1 | 0 | -3 | 8.5* | 4 | -15 | 9.3* | 0
CCC1(c2ccccc2)NC(=O)N(CC(=O)Nc2ccc3c(c2)CCC3)C1=O (centres undefined) | -1 | . | -5 | -1 | . | 0 | . | .
CN1CCN(C(=O)C[C@@H]2CC[C@@H]3[C@H](COC[C@@H](O)CN3Cc3ccc(Oc4ccccc4)cc3)O2)CC1 | 2 | . | . | . | . | 6 | . | .
Fc1cccc(Cl)c1CNCCCSc1ncccn1 | -65 | -2 | 17 | 6.9* | 1 | -2 | -1 | 0
CO[C@@H]1CN(C)C(=O)c2cc(NC(=O)C3CCC3)ccc2OC[C@@H](C)N(Cc2nccs2)C[C@H]1C | 1 | . | . | . | . | 2 | . | .
CO[C@@H]1CN(C)C(=O)c2ccc(NC(=O)Nc3ccccc3)cc2OC[C@@H](C)N(C(=O)CN(C)C)C[C@@H]1C | . | . | . | . | . | -5 | . | .
COc1cc(SC)ccc1C(=O)N1CCN(c2ccccc2F)CC1 | 1 | -2 | 8 | 0 | 6 | -2 | . | .
N#C[C@@H]1[C@@H](c2ccc(C3=CCCC3)cc2)[C@@H](CO)N1C(=O)c1cccc(F)c1 | 1 | . | . | . | . | -9 | . | .
CCCOc1ccc(/C=N\NC(=O)CCc2n[nH]c(=O)[nH]c2=O)cc1OC | -5 | -2 | 3 | 7.8* | 1 | 4 | 8.8* | 0
C[C@@H]1CN([C@H](C)CO)S(=O)(=O)c2ccc(C#CC3CC3)cc2O[C@H]1CN(C)C(=O)CN(C)C | -4 | . | . | . | . | -3 | . | .
COc1ccc2nc(Nc3nc(C)c(CCC(C)C)c(=O)[nH]3)nc(C)c2c1 | . | -2 | -11 | 8.2* | -2 | . | -4 | -2
O=C(Cc1c(F)cccc1Cl)NNC(=O)Nc1ccc2c(c1)OCO2 | 2 | -1 | -4 | 14* | . | 4 | 1 | 1
CC(=O)c1cc(C(=O)Nc2ccc3ccccc3c2)c(C)o1 | 4 | -1 | -1 | 5 | . | -1 | . | .
COc1ccc(OC)c(CCNC(=O)Cc2ccc(NC3=NC4CS(=O)(=O)CC4S3)cc2)c1 (centres undefined) | 8 | 0 | . | 11* | -3 | 6 | 13* | -1
COc1ccccc1-n1c(-c2ccc(Cl)cc2)c[nH]c1=S | 0 | -1 | -2 | 7.5* | -7 | -4 | -3 | -1
Cc1ccc(CSc2nc3nc(C)cc(C)n3n2)cc1 | -3 | 0 | 12 | 2 | -3 | 3 | . | .
CC1(C(=O)NCc2ccc(C(F)(F)F)cc2)CCN1Cc1cc2ccccc2o1 (centres undefined) | 5 | . | -13 | 9.0* | . | 2 | -2 | 1
Cc1nn(CC(=O)Nc2ccc(C(=O)N3CCCC3)cc2)c(=O)c2ccccc12 | . | 1 | -1 | 9.9* | -3 | . | 7.4* | 2
C[C@@H]1CN([C@@H](C)CO)C(=O)c2c(c3ccccc3n2C)-c2ccccc2CO[C@@H]1CN(C)C(=O)[C@H](C)c1ccccc1 | -5 | . | . | . | . | -5 | . | .
COc1ccc(S(=O)(=O)N2CCCCCC2)cc1C(=O)Nc1ccc(C(=O)N(C)C)cc1 | 2 | -3 | -6 | 38* | -4 | -6 | 43* | 1 | GFP quench DR=>68
COc1ccc(-c2cccc(-c3nc(C(=O)NCC(F)(F)F)cc4c3[C@@H](CCO)N([S@](=O)C(C)(C)C)C4)c2)cc1 | -3 | . | . | . | . | 1 | . | .
CC1(c2ccccc2)NC(=O)N(CC(=O)Nc2ccc3c(c2)CCC3)C1=O (centres undefined) | -1 | 0 | -1 | 8.2* | 4 | -2 | -2 | 1
COc1ccccc1CCC(=O)N(Cc1ccccc1)c1c(N)n(Cc2ccccc2)c(=O)[nH]c1=O | 1 | -3 | -4 | 3 | -3 | 3 | . | .
CCOc1ccc(C(=O)OCC(=O)Nc2ccc(SC(F)F)cc2)cc1OCC | . | 0 | -4 | 8.1* | -5 | . | -1 | 0
CC(=O)c1cccc(NC(=O)C2(C)Cc3c(-c4cccc(C(N)=O)c4)ccnc3O2)c1 (centres undefined) | 6 | . | 10 | 8.2* | . | 0 | 12* | 2
SMILES | ERAP1 inh | CAL PDZ FP-1 | PDI turbidity | Rin1-Abl PPI inh | CAL PDZ FP-2 | ERp5 block | Rin1-Abl confirm | GFP quencher | others
O=C(NCc1ccncc1)Nc1ccccc1 | 3 | -2 | -5 | 54* | 1 | -3 | -1 | -1
O=C(C[C@H]1CC[C@@H]2[C@H](COC[C@@H](O)CN2Cc2ccccc2)O1)N1CCOCC1 | -3 | . | . | . | . | -5 | . | .
CCCOc1ccc(/C=N/NC(=O)CSc2ccccn2)cc1OC | . | 0 | -3 | 16* | . | 2 | 22* | 0 | GFP quench DR=>68
CO[C@H]1CN(C)C(=O)c2ccc(NC(=O)c3ccc(-c4ccccc4)cc3)cc2OC[C@H](C)NC[C@H]1C | . | . | . | . | . | 2 | . | .
COc1ccc2nc(Nc3nc(CSc4ccc(C)cc4)cc(=O)[nH]3)nc(C)c2c1 | 0 | 1 | 5 | -1 | 1 | 5 | . | .
C[C@@H](NC(=O)C[C@@H]1C=C[C@@H](NC(=O)Cc2ccccn2)[C@@H](CO)O1)c1ccccc1 | -3 | . | . | . | . | 0 | . | .
CCOc1ccc(C(C(=O)NCC2CCCO2)N(C(=O)c2snc(C(N)=O)c2N)c2ccccc2F)cc1 (centres undefined) | -8 | 0 | 8 | 8.5* | -6 | 5 | 11* | 0
Cc1ccccc1-n1c(SCC(=O)NC2CC2)nc2ccccc2c1=O | -2 | . | 2 | 10* | . | 3 | 0 | 0
COc1ccc(CC(=O)Nc2ccc(S(=O)(=O)N3CCCCC3)cc2)cc1OC | 1 | -1 | 1 | 10* | -8 | 2 | 6.7* | -1
CCCNC(=O)N(C)C[C@H]1Oc2ncc(C#CCC3CCCC3)cc2C(=O)N([C@@H](C)CO)C[C@@H]1C | -1 | . | . | . | . | -7 | . | .
COc1ccc(CN(C)C[C@@H]2OCCCC[C@H](C)Oc3ccc(NC(=O)Nc4cccc5ccccc45)cc3C(=O)N([C@H](C)CO)C[C@H]2C)cc1 | -1 | . | . | . | . | -6 | . | .
CCCOc1ccc(/C=C/C(=O)N2CCN(C(=O)c3ccco3)CC2)cc1OC | -3 | . | -1 | 15* | . | -7 | 17* | -1 | GFP quench DR=>68
C[C@H]1CN([C@@H](C)CO)C(=O)c2cc(-c3ccccc3)cnc2O[C@H]1CN(C)C(=O)Cc1ccccc1 | 2 | . | . | . | . | 7 | . | .
COc1ccc(CNC(=O)CCSCc2ccccc2Cl)c(OC)c1 | 6 | 0 | 0 | -2 | 2 | -3 | . | .
